Reference: ChEMBL document CHEMBL1127574, “Design and synthesis of ellipticinium salts and 1,2-dihydroellipticines with high selectivities against human CNS cancers in vitro” (1994)

Assays:
Type in all cases: functional
CAKI-1 [1] = assay: Tested in vitro for cytotoxicity in CAKI-1 cell line of Renal cancer; conditions: Homo sapiens, read-out: Log TGI (converted)
How it was run: (§1)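 Compounds dissolved in DMSO, then diluted 500-fold into aqueous medium. The resulting aqueous solutions or suspensions were added to the cultured human tumour cell lines, and the cells were exposed for 48 h. Growth was read colorimetrically in one of two ways: a metabolic assay in which viable cells reduce a tetrazolium salt to a formazan dye, or a protein stain for total cellular protein.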

OVCAR-8 = assay: Tested in vitro for cytotoxicity in OVCAR-8 cell line of Ovarian Cancer; conditions: Homo sapiens, read-out: Log TGI (converted); how it was run: as §1
KM12 = assay: Tested in vitro for cytotoxicity in KM12 cell line of Colon Cancer; conditions: Homo sapiens, read-out: Log TGI (converted); how it was run: as §1
LXFL 529 = assay: Tested in vitro for cytotoxicity in LXFL-529 cell line of Non-Small Cell Lung Cancer; conditions: Homo sapiens, read-out: Log TGI (converted); how it was run: as §1
COLO 205 [2] = assay: Tested in vitro for cytotoxicity in COLO 205 cell line of Colon Cancer; conditions: Homo sapiens, read-out: Log TGI (converted); how it was run: as §1
HOP-62 = assay: Tested in vitro for cytotoxicity in HOP-62 cell line of Non-Small Cell Lung Cancer; conditions: Homo sapiens, read-out: Log TGI (converted); how it was run: as §1
SNB-75 = assay: Tested in vitro for cytotoxicity in SNB-75 cell line of CNS Cancer; conditions: Homo sapiens, read-out: Log TGI (converted)
How it was run: (§2)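 Compounds dissolved in DMSO and diluted 500-fold into aqueous medium; aliquots of the resulting solutions or suspensions added to cultured human tumor cells for 48 h. Growth read colorimetrically, either by tetrazolium reduction to formazan by viable cells or by protein staining of total cellular protein.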

HCT-15 = assay: Tested in vitro for cytotoxicity in HCT-15 cell line of Colon Cancer; conditions: Homo sapiens, read-out: Log TGI (converted); how it was run: as §1
M14 = assay: Tested in vitro for cytotoxicity in M14 cell line of Melanoma; conditions: Homo sapiens, read-out: Log TGI (converted); how it was run: as §1
COLO 205 [3] = assay: Tested in vitro for cytotoxicity in COLO 205 cell lines; conditions: Homo sapiens; how it was run: as §1
RXF 631 = assay: Tested in vitro for cytotoxicity in RXF-631 cell line of Renal cancer; conditions: Homo sapiens, read-out: Log TGI (converted); how it was run: as §1
U-251 = assay: Tested in vitro for cytotoxicity in U251 cell line of CNS Cancer; conditions: Homo sapiens, read-out: Log TGI (converted); how it was run: as §2
OVCAR-5 = assay: Tested in vitro for cytotoxicity in OVCAR-5 cell line of Ovarian Cancer; conditions: Homo sapiens, read-out: Log TGI (converted); how it was run: as §1
786-0 = assay: Tested in vitro for cytotoxicity in 786-0 cell line of Renal cancer; conditions: Homo sapiens, read-out: Log TGI (converted); how it was run: as §1
UO-31 = assay: Tested in vitro for cytotoxicity in UO-31 cell line of Renal cancer; conditions: Homo sapiens, read-out: Log TGI (converted); how it was run: as §2
EKVX = assay: Tested in vitro for cytotoxicity in EKVX cell line of Non-Small Cell Lung Cancer; conditions: Homo sapiens, read-out: Log TGI (converted)
How it was run: (§3)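 Compound DMSO solutions diluted 500-fold into aqueous medium; the resulting solutions or suspensions were added to cultured human tumor cells for 48 h. Growth was read colorimetrically, either by tetrazolium reduction to formazan by viable cells or by a protein stain for total cellular protein.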

SK-MEL-28 = assay: Tested in vitro for cytotoxicity in SK-MEL-28 cell line of Melanoma; conditions: Homo sapiens, read-out: Log TGI (converted); how it was run: as §1
SNB-78 = assay: Tested in vitro for cytotoxicity in SNB-78 cell line of CNS Cancer; conditions: Homo sapiens, read-out: Log TGI (converted); how it was run: as §2
TK-10 = assay: Tested in vitro for cytotoxicity in TK-10 cell line of Renal cancer; conditions: Homo sapiens, read-out: Log TGI (converted); how it was run: as §2
SNB-19 = assay: Tested in vitro for cytotoxicity in SNB-19 cell line of CNS Cancer; conditions: Homo sapiens, read-out: Log TGI (converted); how it was run: as §3
HCC 2998 = assay: Tested in vitro for cytotoxicity in HCC2998 cell line of Colon Cancer; conditions: Homo sapiens, read-out: Log TGI (converted); how it was run: as §1
A549 = assay: Tested in vitro for cytotoxicity in A549/ATCC cell line of Non-Small Cell Lung Cancer; conditions: Homo sapiens, read-out: Log TGI (converted); how it was run: as §1
LOX IMVI = assay: Tested in vitro for cytotoxicity in LOX IMVI cell line of Melanoma; conditions: Homo sapiens, read-out: Log TGI (converted); how it was run: as §1
Malme-3M = assay: Tested in vitro for cytotoxicity in MALME-3M cell line of Melanoma; conditions: Homo sapiens, read-out: Log TGI (converted); how it was run: as §1
NCI-H522 = assay: Tested in vitro for cytotoxicity in NCI-H522 cell line of Non-Small Cell Lung Cancer; conditions: Homo sapiens, read-out: Log TGI (converted); how it was run: as §1
SF-539 = assay: Tested in vitro for cytotoxicity in SF-539 cell line of CNS Cancer; conditions: Homo sapiens, read-out: Log TGI (converted); how it was run: as §1
CAKI-1 [4] = assay: Tested in vitro for cytotoxicity in CAKI-1 cell lines; conditions: Homo sapiens; how it was run: as §1
K562 = assay: Tested in vitro for cytotoxicity in K-562 cell line of Leukemia; conditions: Homo sapiens, read-out: Log TGI (converted); how it was run: as §1
SF-268 [5] = assay: Tested in vitro for cytotoxicity in SF-268 cell lines; conditions: Homo sapiens; how it was run: as §1
NCI-H460 = assay: Tested in vitro for cytotoxicity in NCI-H460 cell line of Non-Small Cell Lung Cancer; conditions: Homo sapiens, read-out: Log TGI (converted); how it was run: as §1
SF-268 [6] = assay: Tested in vitro for cytotoxicity in SF-268 cell line of CNS cancer; conditions: Homo sapiens, read-out: Log TGI (converted); how it was run: as §1

Which TGI (CAKI-1 [1]) does the source give for `COc1ccc2[nH]c3c(C)c4cc[n+](C)cc4c(C)c3c2c1` here?
The TGI was greater than 100 µM.

What about the TGI (OVCAR-8) of the same compound?
Its TGI is 31.6 µM.

And the TGI (KM12)?
Its TGI is 25.1 µM.

And the TGI (LXFL 529)?
Its TGI is 10 µM.

What about the TGI (COLO 205 [2]) of the same compound?
The TGI was 39.8 µM.

What about the TGI (HOP-62) of the same compound?
The TGI was 6.31 µM.

What about the TGI (SNB-75) of the same compound?
The TGI was 3.16 µM.

What about the TGI (HCT-15) of the same compound?
The TGI was greater than 100 µM.

What about the TGI (M14) of the same compound?
The TGI was greater than 100 µM.

And the GI50 (COLO 205 [3])?
Its GI50 is 2.4 µM.

And the TGI (RXF 631)?
Its TGI is greater than 100 µM.

What about the TGI (U-251) of the same compound?
Its TGI is 5.01 µM.

And the TGI (OVCAR-5)?
The TGI was greater than 100 µM.

And the TGI (786-0)?
The TGI was 5.01 µM.

And the TGI (UO-31)?
The TGI was greater than 100 µM.

And the TGI (EKVX)?
The TGI was 25.1 µM.

And the TGI (SK-MEL-28)?
The TGI was 50.1 µM.

What about the TGI (SNB-78) of the same compound?
The TGI was 10 µM.

What about the TGI (TK-10) of the same compound?
The TGI was greater than 100 µM.

And the TGI (SNB-19)?
Its TGI is 10 µM.

What about the TGI (HCC 2998) of the same compound?
The TGI was 63.1 µM.

What about the TGI (A549) of the same compound?
Its TGI is greater than 100 µM.

What about the TGI (LOX IMVI) of the same compound?
Its TGI is greater than 100 µM.

And the TGI (Malme-3M)?
The TGI was 25.1 µM.

And the TGI (NCI-H522)?
Its TGI is 7.94 µM.

And the TGI (SF-539)?
Its TGI is 6.31 µM.

What about the GI50 (CAKI-1 [4]) of the same compound?
The GI50 was 48.2 µM.

And the TGI (K562)?
Its TGI is greater than 100 µM.

And the GI50 (SF-268 [5])?
Its GI50 is 0.409 µM.

What about the TGI (NCI-H460) of the same compound?
The TGI was 79.4 µM.

And the TGI (SF-268 [6])?
The TGI was 5.01 µM.
